{
  "source": "ChEMBL document CHEMBL1140108",
  "about": "“In vivo positron emission tomography (PET) imaging with an alphavbeta6 specific peptide radiolabeled using 18F-\"click\" chemistry: evaluation and comparison with the corresponding 4-[18F]fluorobenzoyl- and 2-[18F]fluoropropionyl-peptides” (J Med Chem, 2008)",
  "conditions_in_all_cases": "in vivo",
  "key": {"[1]": {"test_system": "Kidney", "assay": "Biodistribution in kidney of athymic nu/nu mouse bearing human alphavbeta6 expressing DX3purobeta6 cells at 15 to 30 uCi, iv after 1 hr", "type": "ADME, organism-based", "outline": "(§1)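 Male athymic nu/nu mice carried s.c. xenografts on opposite shoulder flanks: 3 × 10^6 DX3puro or DX3puroβ6 cells in serum-free DMEM, integrin expression checked by flow cytometry beforehand, used 2-5 weeks later. [18F]-peptide (approx. 15-30 μCi) in isotonic solution given i.v. via tail-vein catheter under 3% isoflurane. 1 h conscious uptake, then sacrificed and dissected (n = 3 per tracer). Organs γ-counted, decay-corrected, reported as % ID/g.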"}, "[2]": {"test_system": "Spleen", "assay": "Biodistribution in spleen of athymic nu/nu mouse bearing human alphavbeta6 expressing DX3purobeta6 cells at 15 to 30 uCi, iv after 1 hr", "type": "ADME, organism-based", "outline": "as §1"}, "[3]": {"assay": "Biodistribution in urine of athymic nu/nu mouse bearing human alphavbeta6 expressing DX3purobeta6 cells at 15 to 30 uCi, iv after 1 hr", "type": "ADME, organism-based", "outline": "as §1"}, "[4]": {"test_system": "Brain", "assay": "Biodistribution in brain of athymic nu/nu mouse bearing human alphavbeta6 expressing DX3purobeta6 cells at 15 to 30 uCi, iv after 1 hr", "type": "ADME, organism-based", "outline": "as §1"}, "[5]": {"assay": "Biodistribution ratio of human alphavbeta6 expressing DX3purobeta6 cells to human alphavbeta6 deficient DX3puro cells bearing athymic nu/nu mouse at 15 to 30 uCi, iv after 1 hr", "type": "ADME, organism-based", "outline": "(§2)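 Tumour ratios were taken from 1 h biodistribution in male nu/nu mice bearing DX3puro and DX3puroβ6 s.c. shoulder xenografts (3 × 10^6 cells). Dosing was approx. 15-30 μCi [18F]-peptide i.v. by tail-vein catheter under isoflurane, with conscious uptake. Tissues were γ-counted as decay-corrected % ID/g (n = 3 per tracer), and the ratio was formed from these values.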"}, "[6]": {"test_system": "Pancreas", "assay": "Biodistribution in pancreas of athymic nu/nu mouse bearing human alphavbeta6 expressing DX3purobeta6 cells at 15 to 30 uCi, iv after 1 hr", "type": "ADME, organism-based", "outline": "as §1"}, "[7]": {"assay": "Biodistribution in human alphavbeta6 expressing DX3purobeta6 cells bearing athymic nu/nu mouse at 15 to 30 uCi, iv after 1 hr", "type": "ADME, organism-based", "outline": "as §1"}, "[8]": {"test_system": "Lung", "assay": "Biodistribution in lung of athymic nu/nu mouse bearing human alphavbeta6 expressing DX3purobeta6 cells at 15 to 30 uCi, iv after 1 hr", "type": "ADME, organism-based", "outline": "as §1"}, "[9]": {"test_system": "Blood", "assay": "Biodistribution in blood of athymic nu/nu mouse bearing human alphavbeta6 expressing DX3purobeta6 cells at 15 to 30 uCi, iv after 1 hr", "type": "ADME, organism-based", "outline": "as §1"}, "[10]": {"test_system": "Heart", "assay": "Biodistribution in heart of athymic nu/nu mouse bearing human alphavbeta6 expressing DX3purobeta6 cells at 15 to 30 uCi, iv after 1 hr", "type": "ADME, organism-based", "outline": "as §1"}, "[11]": {"assay": "Biodistribution ratio of human alphavbeta6 expressing DX3purobeta6 cells bearing athymic nu/nu mouse to blood of athymic nu/nu mouse bearing human alphavbeta6 expressing DX3purobeta6 cells at 15 to 30 uCi, iv after 1 hr", "type": "ADME, organism-based", "outline": "as §2"}, "[12]": {"assay": "Biodistribution in gall bladder of athymic nu/nu mouse bearing human alphavbeta6 expressing DX3purobeta6 cells at 15 to 30 uCi, iv after 1 hr", "type": "ADME, organism-based", "outline": "as §1"}, "[13]": {"test_system": "Urinary bladder", "assay": "Biodistribution in bladder of athymic nu/nu mouse bearing human alphavbeta6 expressing DX3purobeta6 cells at 15 to 30 uCi, iv after 1 hr", "type": "ADME, organism-based", "outline": "as §1"}, "[14]": {"assay": "Biodistribution in human alphavbeta6 deficient DX3puro cells bearing athymic nu/nu mouse at 15 to 30 uCi, iv after 1 hr", "type": "ADME, organism-based", "outline": "as §1"}, "[15]": {"test_system": "Muscle tissue", "assay": "Biodistribution in muscle of athymic nu/nu mouse bearing human alphavbeta6 expressing DX3purobeta6 cells at 15 to 30 uCi, iv after 1 hr", "type": "ADME, organism-based", "outline": "as §1"}, "[16]": {"test_system": "Liver", "assay": "Biodistribution in liver of athymic nu/nu mouse bearing human alphavbeta6 expressing DX3purobeta6 cells at 15 to 30 uCi, iv after 1 hr", "type": "ADME, organism-based", "outline": "as §1"}, "[17]": {"test_system": "Stomach", "assay": "Biodistribution in stomach of athymic nu/nu mouse bearing human alphavbeta6 expressing DX3purobeta6 cells at 15 to 30 uCi, iv after 1 hr", "type": "ADME, organism-based", "outline": "as §1"}, "[18]": {"test_system": "Bone", "assay": "Biodistribution in bone of athymic nu/nu mouse bearing human alphavbeta6 expressing DX3purobeta6 cells at 15 to 30 uCi, iv after 1 hr", "type": "ADME, organism-based, Bone element", "outline": "as §1"}},
  "data": [
    {"smiles": "CC(C)C[C@H](NC(=O)[C@H](CC(=O)O)NC(=O)CNC(=O)[C@H](CCCNC(=N)N)NC(=O)[C@H](CC(C)C)NC(=O)[C@H](CC(N)=O)NC(=O)[C@@H]1CCCN1C(=O)[C@@H](NC(=O)[C@H](C)NC(=O)[C@H](CC(N)=O)NC(=O)CCn1cc(CCC[18F])nn1)C(C)C)C(=O)N[C@@H](CCC(N)=O)C(=O)N[C@H](C(=O)N[C@@H](CC(C)C)C(=O)N[C@@H](C)C(=O)N[C@@H](CCC(N)=O)C(=O)N[C@@H](CCCCN)C(=O)N[C@H](C(=O)N[C@@H](C)C(=O)N[C@@H](CCCNC(=N)N)C(=O)N[C@H](C(N)=O)[C@@H](C)O)C(C)C)C(C)C", "values": [
      {"measurement": "Drug uptake", "setting": "[1]", "result": 9.5, "unit": "% ID/g"},
      {"measurement": "Drug uptake", "setting": "[2]", "result": 0.13, "unit": "% ID/g"},
      {"measurement": "Drug uptake", "setting": "[3]", "result": 501, "unit": "% ID/g"},
      {"measurement": "Drug uptake", "setting": "[4]", "result": 0.05, "unit": "% ID/g"},
      {"measurement": "Ratio", "setting": "[5]", "result": 3.3},
      {"measurement": "Drug uptake", "setting": "[6]", "result": 0.3, "unit": "% ID/g"},
      {"measurement": "Drug uptake", "setting": "[7]", "result": 1.01, "unit": "% ID/g"},
      {"measurement": "Drug uptake", "setting": "[8]", "result": 1.83, "unit": "% ID/g"},
      {"measurement": "Drug uptake", "setting": "[9]", "result": 0.43, "unit": "% ID/g"},
      {"measurement": "Drug uptake", "setting": "[10]", "result": 0.47, "unit": "% ID/g"},
      {"measurement": "Ratio", "setting": "[11]", "result": 2.3},
      {"measurement": "Drug uptake", "setting": "[12]", "result": 4.72, "unit": "% ID/g"},
      {"measurement": "Drug uptake", "setting": "[13]", "result": 6.24, "unit": "% ID/g"},
      {"measurement": "Drug uptake", "setting": "[14]", "result": 0.31, "unit": "% ID/g"},
      {"measurement": "Drug uptake", "setting": "[15]", "result": 1.01, "unit": "% ID/g"},
      {"measurement": "Drug uptake", "setting": "[16]", "result": 1.12, "unit": "% ID/g"},
      {"measurement": "Drug uptake", "setting": "[17]", "result": 0.97, "unit": "% ID/g"},
      {"measurement": "Drug uptake", "setting": "[18]", "result": 0.39, "unit": "% ID/g"}
    ]},
    {"smiles": "CC(C)C[C@H](NC(=O)[C@H](CC(=O)O)NC(=O)CNC(=O)[C@H](CCCNC(=N)N)NC(=O)[C@H](CC(C)C)NC(=O)[C@H](CC(N)=O)NC(=O)[C@@H]1CCCN1C(=O)[C@@H](NC(=O)[C@H](C)NC(=O)[C@H](CC(N)=O)NC(=O)C(C)[18F])C(C)C)C(=O)N[C@@H](CCC(N)=O)C(=O)N[C@H](C(=O)N[C@@H](CC(C)C)C(=O)N[C@@H](C)C(=O)N[C@@H](CCC(N)=O)C(=O)N[C@@H](CCCCN)C(=O)N[C@H](C(=O)N[C@@H](C)C(=O)N[C@@H](CCCNC(=N)N)C(=O)N[C@H](C(N)=O)[C@@H](C)O)C(C)C)C(C)C", "note": "(stereo partly drawn)", "values": [
      {"measurement": "Drug uptake", "setting": "[1]", "result": 4.87, "unit": "% ID/g"},
      {"measurement": "Drug uptake", "setting": "[2]", "result": 0.32, "unit": "% ID/g"},
      {"measurement": "Drug uptake", "setting": "[3]", "result": 311, "unit": "% ID/g"},
      {"measurement": "Drug uptake", "setting": "[4]", "result": 0.28, "unit": "% ID/g"},
      {"measurement": "Ratio", "setting": "[5]", "result": 1.9},
      {"measurement": "Drug uptake", "setting": "[6]", "result": 0.39, "unit": "% ID/g"},
      {"measurement": "Drug uptake", "setting": "[7]", "result": 1.18, "unit": "% ID/g"},
      {"measurement": "Drug uptake", "setting": "[8]", "result": 2.06, "unit": "% ID/g"},
      {"measurement": "Drug uptake", "setting": "[9]", "result": 0.64, "unit": "% ID/g"},
      {"measurement": "Drug uptake", "setting": "[10]", "result": 0.62, "unit": "% ID/g"},
      {"measurement": "Ratio", "setting": "[11]", "result": 1.8},
      {"measurement": "Drug uptake", "setting": "[12]", "result": 2.13, "unit": "% ID/g"},
      {"measurement": "Drug uptake", "setting": "[13]", "result": 5.3, "unit": "% ID/g"},
      {"measurement": "Drug uptake", "setting": "[14]", "result": 0.61, "unit": "% ID/g"},
      {"measurement": "Drug uptake", "setting": "[15]", "result": 0.82, "unit": "% ID/g"},
      {"measurement": "Drug uptake", "setting": "[16]", "result": 0.51, "unit": "% ID/g"},
      {"measurement": "Drug uptake", "setting": "[17]", "result": 3.61, "unit": "% ID/g"},
      {"measurement": "Drug uptake", "setting": "[18]", "result": 0.38, "unit": "% ID/g"}
    ]},
    {"smiles": "CC(C)C[C@H](NC(=O)[C@H](CC(=O)O)NC(=O)CNC(=O)[C@H](CCCNC(=N)N)NC(=O)[C@H](CC(C)C)NC(=O)[C@H](CC(N)=O)NC(=O)[C@@H]1CCCN1C(=O)[C@@H](NC(=O)[C@H](C)NC(=O)[C@H](CC(N)=O)NC(=O)c1ccc([18F])cc1)C(C)C)C(=O)N[C@@H](CCC(N)=O)C(=O)N[C@H](C(=O)N[C@@H](CC(C)C)C(=O)N[C@@H](C)C(=O)N[C@@H](CCC(N)=O)C(=O)N[C@@H](CCCCN)C(=O)N[C@H](C(=O)N[C@@H](C)C(=O)N[C@@H](CCCNC(=N)N)C(=O)N[C@H](C(N)=O)[C@@H](C)O)C(C)C)C(C)C", "note": "[[18F]-FBA-A20FMDV2]", "values": [
      {"measurement": "Drug uptake", "setting": "[1]", "result": 3.56, "unit": "% ID/g"},
      {"measurement": "Drug uptake", "setting": "[2]", "result": 0.07, "unit": "% ID/g"},
      {"measurement": "Drug uptake", "setting": "[4]", "result": 0.02, "unit": "% ID/g"},
      {"measurement": "Ratio", "setting": "[5]", "result": 3.1},
      {"measurement": "Drug uptake", "setting": "[6]", "result": 0.23, "unit": "% ID/g"},
      {"measurement": "Drug uptake", "setting": "[7]", "result": 0.66, "unit": "% ID/g"},
      {"measurement": "Drug uptake", "setting": "[8]", "result": 1.39, "unit": "% ID/g"},
      {"measurement": "Drug uptake", "setting": "[9]", "result": 0.27, "unit": "% ID/g"},
      {"measurement": "Drug uptake", "setting": "[10]", "result": 0.31, "unit": "% ID/g"},
      {"measurement": "Ratio", "setting": "[11]", "result": 2.5},
      {"measurement": "Drug uptake", "setting": "[12]", "result": 15.05, "unit": "% ID/g"},
      {"measurement": "Drug uptake", "setting": "[13]", "result": 8.25, "unit": "% ID/g"},
      {"measurement": "Drug uptake", "setting": "[14]", "result": 0.21, "unit": "% ID/g"},
      {"measurement": "Drug uptake", "setting": "[15]", "result": 0.56, "unit": "% ID/g"},
      {"measurement": "Drug uptake", "setting": "[16]", "result": 0.63, "unit": "% ID/g"},
      {"measurement": "Drug uptake", "setting": "[17]", "result": 1.33, "unit": "% ID/g"},
      {"measurement": "Drug uptake", "setting": "[18]", "result": 0.29, "unit": "% ID/g"}
    ]}
  ]
}
